Key:
EGFR^L858R/T790M/C797S = EGFR^L858R/T790M/C797S (Homo sapiens, UniProt P00533, C797S/L858R/T790M); test: In vitro enzymatic activity assay; format: biochemical
How it was run: (§1)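 Reaction mix: 40 mM Tris pH 7.4, 10 mM MgCl2, 0.1 mg/mL BSA, 1 mM DTT, 10 μM ATP, 25 ng kinase and 0.2 mg/mL poly(Glu,Tyr) substrate. Test compound diluted in 10% DMSO before addition, giving 1% DMSO final. Residual ATP read by luminescence, with signal inverse to kinase activity. IC50 from nonlinear regression of normalized dose–response data.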

EGFR^Del19/T790M/C797S = EGFR^Del19/T790M/C797S (Homo sapiens, UniProt P00533, C797S/DEL746-750/T790M); test: In vitro enzymatic activity assay; format: biochemical
How it was run: as §1

Oc1ccccc1-c1nc(NCCN2CCNCC2)c2ccccc2n1 [4a, 2-(4-((2-(Piperazin-1-yl)ethyl)amino)quinazolin-2-yl)phenol]
IC50 (EGFR^L858R/T790M/C797S): 1.22 ± 0.031 µM | IC50 (EGFR^Del19/T790M/C797S): 1.43 ± 0.022 µM

Source: paper PMC10795152 (ACS Omega, 2024)
